A selection: hits, their analogues and other compounds. The true share with any hit is near 2.8%.
SF1 activator = SF-1 (human) activation | Q13285 | CHO-K1 Gal4-SF-1 LBD luciferase reporter; % increase over DMSO SF-1-specific signal | activation, % at 10 µM | 1.9% of 65,000 active;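 active means activation above the mean activation of all tested compounds plus 3 SD, cut at about 50% in these data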
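Assay system – CHO-K1 cells with Gal4–hSF-1 LBD chimera plus Gal4-driven luciferase · Quantity – 4,000 cells per well · Times – compound added 1 h post-seeding, 20 h exposure at 37 °C, 5% CO2 · Measured by – luciferase light emission · Benchmarks – DMSO and mock-transfected background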
Jurkat tox 60K = cytotoxicity toward Jurkat cells; Jurkat E6.1 viability, ATP luminescence, 48 h; inhibition, % at 4 µM; 1.2% of 56,000 active; AID 463;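 active means inhibition above the mean inhibition of all tested compounds plus 3 SD, cut at about 28% in these data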
MT1-MMP txn act = activates MT1-MMP transcription | HT1080 MT1-MMP promoter luciferase reporter, luminescence, overnight; hits give high values | activation factor at 10 µM | 0.16% of 86,000 active | AID 750;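 active means activation factor of at least 2 for MT1-MMP transcription at 10 µM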
RORa activator = activators of human nuclear receptor RORA | AID 560 | 1.5% of 65,000 active | activation, % at 10 µM | CHO-K1 Gal4-RORA LBD luciferase reporter, luminescence; percent increase over mock-subtracted basal signal | P35398;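 active means activation above the mean of all tested compounds plus 3 SD, cut at about 49% in these data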;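 further: 0% = DMSO-treated RORA cells and 100% = added signal equal to DMSO minus mock-transfected cells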
HEK293 NFkB inh = lowers PMA/ionomycin-induced NF-kB signal in HEK293 cells. HEK-293 NF-kB luciferase reporter, luminescence. inhibition, % at 3 µM. 0.21% of 62,000 active. AID 465;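 active means inhibition above the mean of all tested compounds plus 3 SD, cut at about 40% in these data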;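 further: 0% = stimulated DMSO wells and 100% = 10 µM reference inhibitor 5653914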
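System: NF-kB luciferase reporter HEK-293 cells | Replication: Single test | Control set: DMSO vs reference inhibitor | Evaluation: % inhibition | Schedule: 1 h pretreatment, 16 h stimulation, 37 °C | Probe or stimulus: PMA with ionomycin | Compound dosing: One dose, 3 µM | Detection: Luciferase luminescence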
Active calls of the source: *; . = not tested or not shown.

SMILES	SF1 activator	Jurkat tox 60K	MT1-MMP txn act	RORa activator	HEK293 NFkB inh
C=CCn1c(O)c(C(C)=NCc2cc(OC)cc(OC)c2)c(=O)[nH]c1=O	-9	37*	0.7	-8	21
Cn1ncnc2c(=O)n(C)c(=O)nc1-2	-96	88*	.	-98	99*
O=C(c1ccco1)c1cn(Cc2ccccc2)c2ccccc12	.	.	1.1	.	.
C=CCn1c(O)c(C(C)=NCc2cccnc2)c(=O)[nH]c1=O	-2	-2	1.1	-4	2
Cc1ccc(-n2c(O)c(C=NCc3cccnc3)c(=O)[nH]c2=O)cc1C	8	3	1.2	10	14
O=C(COc1ccc(S(=O)(=O)N2CCCCC2)cc1)N1CCN(Cc2ccccc2)CC1	8	14	1	-20	6
Cc1ccc(-n2c(O)c(C=Nc3ccccc3N)c(=O)[nH]c2=O)cc1C	46	86*	1.1	55*	-9
Cn1nc(-c2ccc(OCC(=O)N3CCN(Cc4ccccc4)CC3)cc2)c2ccccc2c1=O	-31	58*	0.9	5	30
